Each structure is given as a SMILES string. “And” between values parts separate entries of the source, which are not always exact repeats. Equal entries are not always repeated.

The target in test [1] is T1, hpol η (Homo sapiens, UniProt Q9Y253).
T1 sequence (Q9Y253 1-437): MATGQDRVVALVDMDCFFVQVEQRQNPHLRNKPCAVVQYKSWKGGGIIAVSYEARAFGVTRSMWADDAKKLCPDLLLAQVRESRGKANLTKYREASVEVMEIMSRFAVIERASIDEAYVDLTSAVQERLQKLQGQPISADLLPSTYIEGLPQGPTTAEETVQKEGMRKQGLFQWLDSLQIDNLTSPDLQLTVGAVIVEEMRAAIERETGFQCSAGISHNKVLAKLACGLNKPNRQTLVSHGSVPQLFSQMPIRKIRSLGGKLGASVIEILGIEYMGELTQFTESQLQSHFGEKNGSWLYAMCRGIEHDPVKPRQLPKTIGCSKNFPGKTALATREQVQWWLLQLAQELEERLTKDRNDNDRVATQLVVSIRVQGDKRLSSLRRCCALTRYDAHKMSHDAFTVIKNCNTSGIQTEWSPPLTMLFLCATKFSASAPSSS
Kind of test: Gel-based pol extension assay, hpol η. As to conditions: read-out: IC50, hpol η, gel-based assay; best-fit value (95% confidence interval), three experiments. It counts as biochemical.

Test [2] deals with T2, hpol η binding to primer–template DNA (Homo sapiens, UniProt Q9Y253).
T2 sequence (Q9Y253 1-437): T1 sequence (Q9Y253 1-437)
Kind of test: Fluorescence anisotropy DNA binding assay. The conditions noted are these: 1–12 μM inhibitor, also above the IC50. In general terms: In fluorescence polarisation assays a small probe gives low polarisation when free and higher when bound to something large.

In test [3] the test system is HAP-1 cells (hpol η-proficient, parental). Kind of test: Cell viability. It counts as cell-based, human. As to conditions: for Combination index (CI) with CDDP: Chou–Talalay. The method in brief: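 HAP-1 parental or CRISPR hpol η-null cells in IMDM with 10% FBS and 1% antibiotic/antimycotic, passage 8–10, seeded 5000 cells/well. Next day: CDDP 0–100 μM alone or with 0.1 or 1 μM test compound, 48 h. Cells washed twice in DPBS, then 2 μM Calcein-AM for 30 min at 25 °C; fluorescence ex 490/em 520 nm. Viability as % of untreated. […] Combination index by Chou–Talalay.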

For another test, the target named is TbPol I (Mycobacterium tuberculosis, UniProt P9WNU5). Kind of test: Fluorescence-based pol activity assay, Tb Pol I. It is filed as biochemical. As to conditions: 20 μM PNR-7-02; mean (±SD).
TbPol I, sequence (P9WNU5 whole entry): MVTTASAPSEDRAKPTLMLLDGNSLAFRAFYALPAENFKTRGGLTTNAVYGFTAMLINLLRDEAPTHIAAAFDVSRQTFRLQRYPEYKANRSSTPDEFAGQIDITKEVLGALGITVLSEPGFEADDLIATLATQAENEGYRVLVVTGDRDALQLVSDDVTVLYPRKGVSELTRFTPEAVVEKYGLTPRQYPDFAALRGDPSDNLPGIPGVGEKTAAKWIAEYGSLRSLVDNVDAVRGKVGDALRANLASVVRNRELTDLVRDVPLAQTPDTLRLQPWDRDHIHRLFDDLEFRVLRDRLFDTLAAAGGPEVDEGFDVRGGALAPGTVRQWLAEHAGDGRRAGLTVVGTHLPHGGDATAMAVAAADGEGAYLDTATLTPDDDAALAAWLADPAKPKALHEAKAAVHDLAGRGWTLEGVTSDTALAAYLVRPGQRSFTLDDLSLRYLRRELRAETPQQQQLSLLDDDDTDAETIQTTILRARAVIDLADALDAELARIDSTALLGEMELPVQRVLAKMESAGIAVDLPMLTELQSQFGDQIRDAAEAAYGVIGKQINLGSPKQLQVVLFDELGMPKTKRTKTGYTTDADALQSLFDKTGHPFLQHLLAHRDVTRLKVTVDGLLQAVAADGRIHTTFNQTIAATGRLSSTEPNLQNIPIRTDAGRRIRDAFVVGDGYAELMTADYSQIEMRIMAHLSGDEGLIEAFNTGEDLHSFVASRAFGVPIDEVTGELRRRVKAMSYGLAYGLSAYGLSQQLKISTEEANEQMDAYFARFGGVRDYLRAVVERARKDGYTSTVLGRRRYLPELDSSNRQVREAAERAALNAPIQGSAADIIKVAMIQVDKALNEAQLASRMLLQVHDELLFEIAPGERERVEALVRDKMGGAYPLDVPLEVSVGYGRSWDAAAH
For a further test, the target named is T3, hpol κ (Homo sapiens, UniProt Q9UBT6).
T3 sequence (Q9UBT6 19-526): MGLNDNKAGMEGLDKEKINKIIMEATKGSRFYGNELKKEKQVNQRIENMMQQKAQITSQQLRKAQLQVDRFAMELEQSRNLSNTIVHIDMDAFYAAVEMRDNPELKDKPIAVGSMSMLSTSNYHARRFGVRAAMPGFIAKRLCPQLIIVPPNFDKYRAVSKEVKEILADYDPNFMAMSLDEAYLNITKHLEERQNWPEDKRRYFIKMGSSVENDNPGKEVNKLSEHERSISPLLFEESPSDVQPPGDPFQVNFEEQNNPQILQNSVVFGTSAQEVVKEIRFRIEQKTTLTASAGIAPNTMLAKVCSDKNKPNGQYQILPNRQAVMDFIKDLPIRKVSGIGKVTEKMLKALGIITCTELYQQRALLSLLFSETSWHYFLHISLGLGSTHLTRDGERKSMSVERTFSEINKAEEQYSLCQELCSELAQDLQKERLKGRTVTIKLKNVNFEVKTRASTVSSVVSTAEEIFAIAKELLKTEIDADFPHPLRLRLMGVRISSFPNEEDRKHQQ
The experiment in a line: Gel-based pol extension assay, hpol κ. It is filed as biochemical. A digest of the protocol: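 Gel extension assay with hpol ι core (residues 1–446) or hpol κ core (residues 19–526). Enzyme 2 nM preincubated 5 min with increasing test compound in 50 mM HEPES pH 7.5, 50 mM NaCl, 1 mM DTT, 0.1 mg/mL BSA, 10% glycerol. Started at 37 °C with 200 nM FAM-labeled 13/18-mer primer–template, 10 μM each dNTP, 5 mM MgCl₂. Quench: 20 mM EDTA/95% formamide, 95 °C. Triplicate; IC50 mean ± SD.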

The next test has as its target hpol β (Homo sapiens, UniProt P06746). The experiment in a line: Fluorescence-based pol activity assay, hpol β. It counts as biochemical. As to conditions: 20 μM PNR-7-02.
Test [4] addresses T1, hpol η. The experiment in a line: Fluorescence-based DNA polymerase activity assay, hpol η. As to conditions: 20 μM PNR-7-02; mean (±SD), three experiments. It is filed as biochemical.
The target in a further test is T4, hRev1 (Homo sapiens, UniProt Q9UBZ9).
T4 sequence (Q9UBZ9 330-833): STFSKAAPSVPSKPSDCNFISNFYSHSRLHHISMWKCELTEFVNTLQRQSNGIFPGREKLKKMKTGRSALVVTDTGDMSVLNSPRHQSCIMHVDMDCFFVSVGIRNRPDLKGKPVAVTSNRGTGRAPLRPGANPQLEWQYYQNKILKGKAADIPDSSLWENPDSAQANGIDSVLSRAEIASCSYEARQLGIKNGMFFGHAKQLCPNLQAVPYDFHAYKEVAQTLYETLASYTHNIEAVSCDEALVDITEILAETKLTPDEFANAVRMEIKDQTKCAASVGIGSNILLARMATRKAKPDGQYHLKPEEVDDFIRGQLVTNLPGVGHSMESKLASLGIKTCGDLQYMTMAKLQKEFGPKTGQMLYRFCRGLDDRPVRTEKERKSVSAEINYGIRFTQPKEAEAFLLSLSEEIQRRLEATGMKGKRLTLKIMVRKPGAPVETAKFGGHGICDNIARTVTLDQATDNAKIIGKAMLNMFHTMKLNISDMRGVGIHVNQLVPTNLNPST
Kind of test: Gel-based pol extension assay, hRev1. It is filed as biochemical. As to conditions: read-out: IC50, hRev1, gel-based assay; best-fit value (95% confidence interval), three experiments.

For test [5], the system named is γH2AX in hpol η-deficient HAP-1 cells. Kind of test: γH2AX immunoblotting, hpol η-deficient HAP-1 cells. It counts as cell-based, human. The method in brief: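 HAP-1 cells treated with DMSO or 0.5 μM CDDP combined with 0.1 or 1 μM test compound. Pellets lysed at 4 °C in HEPES pH 7.5/Triton X-100 buffer with phosphatase and protease inhibitors. 30–40 μg protein run on 4–20% SDS-PAGE, transferred to nitrocellulose. Probed with anti-γH2AX (S139) 1:1500 and HRP anti-rabbit 1:4000; β-actin loading control; chemiluminescence. Bands normalized to β-actin, relative to DMSO; three biological replicates; t test.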
For orientation: A western blot detects proteins with antibodies after separation by electrophoresis.

For `O=C1NC(=S)NC(=O)C1=Cc1cn(Cc2ccc3ccccc3c2)c2ccc(Cl)cc12` [PNR-7-02, 5-((5-chloro-1-(naphthalen-2-ylmethyl)-1H-indol-3-yl)methylene)-2-thioxodihydropyrimidine-4,6-(1H,5H)-dione], the IC50 on hpol η [1] worked out at 8 µM; at hpol κ (read-out: IC50, hpol κ, gel-based assay, best-fit value (95% confidence interval), three experiments), 22 µM; at hRev1, 8 µM. Also, in test [2], the “Change in Kd,DNA for hpol η binding to DNA” value is on record as “less than 20%”. Moreover, the “Combination index values with CDDP, hpol η-proficient cells (summary)” value in test [3] (hpol η-proficient cells co-treated with PNR-7-02) is 0.4–0.6. Further, the “Combination index (CI) with CDDP” value in test [3] (parental HAP-1, 0.1 μM PNR-7-02) is 0.47; in [3] (parental HAP-1, 1 μM PNR-7-02), 0.59. Moreover, the “Decrease of CDDP EC50 on co-treatment with PNR-7-02” value in test [3] (parental HAP-1, both concentrations of inhibitor (0.1 and 1 μM)) is over 2 fold. For the same molecule, the EC50 in [3] (read-out: EC50, cell viability, PNR-7-02 alone, hpol η-proficient parental HAP-1, 48 h) was found to be 4.6 µM. Besides, the “Pol activity relative to DMSO control, TbPol I” value on TbPol I is 93 (±2) %. The “Increase in IC50 against hpol κ” value on hpol κ (gel-based assay, relative to hpol η / hRev1) was about 3 fold. Besides, the “Effect on hpol β” value on hpol β is reported as “no effect”. Also, the “Pol activity relative to DMSO control, hpol β” value on hpol β (mean (±SD)) is reported as 103 (±8) %. The “Pol activity relative to DMSO control, hpol η” value at hpol η [4] was 4.4 (±3.8) % and < 5%. Further, the “μH2AX, combination treatment versus CDDP alone” value in [5] (CDDP + PNR-7-02) is given as “did not increase”. Besides, in test [5] (PNR-7-02 alone), the μH2AX formation result is “did not change”.

As a reminder, the IC50 is the concentration that inhibits the measured activity by half. One may read the EC50 as the concentration needed to bring the measured effect to its halfway point.
